Assay results from ChEMBL document CHEMBL1649289, “Paradoxical growth of Candida dubliniensis does not preclude in vivo response to echinocandin therapy” (2009).
Values after ≈ are worked out from the molar mass of the structure shown. Starred links: 1 amine or outer side, 2 acyl side, 3 side chain; linkers in the order of their positions; H or OH if unused. Positions of bridges follow the written chain, without caps; N, C: chain ends. Non-standard residues stand in square brackets, D forms with d. Residues, ends and D or L forms follow the SMILES beside them. *: point of attachment. pTerphenylCO(4''-OnC5H11) = CCCCCOc1ccc(-c2ccc(-c3ccc(C(=O)*)cc3)cc2)cc1; Orn(4R-OH,5R-OH) = O=C([C@H](C[C@@H](O)[C@@H](O)N[*:3])N[*:1])[*:2]; hTyr(3S-OH,4S-OH) = N[C@H](C(=O)O)[C@H](O)[C@@H](O)c1ccc(O)cc1; Pro(3S-OH,4S-Me) = C[C@H]1CN[C@H](C(=O)O)[C@H]1O; Hyp = O=C(O)[C@@H]1C[C@@H](O)CN1

Columns and labels:
Type in all cases: functional
Candida dubliniensis [1] = experiment: Antifungal activity against Candida dubliniensis 9453 after 24 hrs; details: Candida dubliniensis, 9453, 24 h
Method in brief: (§1)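 CLSI M27-A3 broth microdilution. Yeast inoculum was adjusted with a hemocytometer. MIC was read at 24 h or 48 h as the lowest concentration giving 50% growth inhibition.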

Candida dubliniensis [2] = experiment: Antifungal activity against Candida dubliniensis 10031 after 24 hrs; details: Candida dubliniensis, 10031, 24 h; method in brief: as §1
Candida dubliniensis [3] = experiment: Antifungal activity against Candida dubliniensis 10033 by hemocytometry
Method in brief: (§2)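 Minimal fungicidal concentration from the broth dilution test, defined as the lowest drug level giving ≥99.9% reduction in CFU/ml. Inocula were adjusted by hemocytometer.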

Candida dubliniensis [4] = experiment: Antifungal activity against Candida dubliniensis 9456 after 48 hrs; details: Candida dubliniensis, 9456, 48 h; method in brief: as §1
Candida dubliniensis [5] = experiment: Antifungal activity against Candida dubliniensis 9456 by hemocytometry; method in brief: as §2
Candida dubliniensis [6] = experiment: Antifungal activity against Candida dubliniensis FMR 10034 infected in OF1 mouse assessed as fungal count in spleen at 1 mg/kg/day, iv […]
Method in brief: (§3)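 Immunocompetent male OF1 mice, 10 per group, were challenged i.v. with 1.5 × 10^7 CFU. Drug was given i.v. once daily at 1 or 10 mg/kg for 3 days, starting 24 h post-challenge; controls were untreated. Mice were killed 1 day after the last dose. Kidneys and spleen were homogenized in saline, serial 10-fold dilutions were plated on Sabouraud agar at 35°C for 3 days, and mean log10 CFU was reported.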

Candida dubliniensis [7] = experiment: Antifungal activity against Candida dubliniensis FMR 10032 infected in immunosuppressed OF1 mouse assessed as fungal count in kidney at 1 mg/kg/day, iv […]
Method in brief: (§4)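 Male OF1 mice, 10 per group, were immunosuppressed on infection day with cyclophosphamide 200 mg/kg i.p. plus 5-fluorouracil 150 mg/kg i.v., then challenged i.v. with 1.5 × 10^5 CFU. Drug was given at 1 mg/kg i.v. once daily for 5 days, starting 24 h after challenge. One day after treatment ended, kidney and spleen homogenates were plated in 10-fold dilutions on Sabouraud agar (35°C, 3 days) and mean log10 CFU was reported.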

Candida dubliniensis [8] = experiment: Antifungal activity against Candida dubliniensis 10032 by hemocytometry; method in brief: as §2
Candida dubliniensis [9] = experiment: Antifungal activity against Candida dubliniensis 10033 after 48 hrs; details: Candida dubliniensis, 10033, 48 h; method in brief: as §1
Candida dubliniensis [10] = experiment: Antifungal activity against Candida dubliniensis FMR 10034 infected in immunosuppressed OF1 mouse assessed as fungal count in kidney at 1 mg/kg/day, iv […]; method in brief: as §4
Candida dubliniensis [11] = experiment: Antifungal activity against Candida dubliniensis 10031 after 48 hrs; details: Candida dubliniensis, 10031, 48 h; method in brief: as §1
Candida dubliniensis [12] = experiment: Antifungal activity against Candida dubliniensis 10034 after 48 hrs; details: Candida dubliniensis, 10034, 48 h; method in brief: as §1
Candida dubliniensis [13] = experiment: Antifungal activity against Candida dubliniensis 9453 after 48 hrs; details: Candida dubliniensis, 9453, 48 h; method in brief: as §1
Candida dubliniensis [14] = experiment: Antifungal activity against Candida dubliniensis 10031 by hemocytometry; method in brief: as §2
Candida dubliniensis [15] = experiment: Antifungal activity against Candida dubliniensis FMR 10034 infected in OF1 mouse assessed as fungal count in kidney at 10 mg/kg/day, iv […]; method in brief: as §3
Candida dubliniensis [16] = experiment: Antifungal activity against Candida dubliniensis 9456 assessed as compound concentration at which paradoxical growth of observed after 48 hrs
Method in brief: (§5)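 Broth dilution susceptibility testing of yeasts per CLSI reference method M27-A3, with inocula adjusted by hemocytometer count. Wells were read at 24 and 48 h. The paradoxical growth range is the span of drug concentrations (μg/ml) over which growth reappeared above the inhibitory concentration. Where growth occurred across the entire concentration range (trailing), no range was determined.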

Candida dubliniensis [17] = experiment: Antifungal activity against Candida dubliniensis 10032 after 48 hrs; details: Candida dubliniensis, 10032, 48 h; method in brief: as §1
Candida dubliniensis [18] = experiment: Antifungal activity against Candida dubliniensis 10034 assessed as compound concentration at which paradoxical growth of observed after 48 hrs
Method in brief: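 In the same broth dilution (CLSI M27-A3) tests, read at 24 or 48 h, this is the range of drug concentrations over which paradoxical growth appeared. It was not set when growth occurred across the whole tested range (trailing).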

Candida dubliniensis [19] = experiment: Antifungal activity against Candida dubliniensis 9453 assessed as compound concentration at which paradoxical growth of observed after 48 hrs; method in brief: as §5
Candida dubliniensis [20] = experiment: Antifungal activity against Candida dubliniensis 10035 after 24 hrs; details: Candida dubliniensis, 10035, 24 h; method in brief: as §1
Candida dubliniensis [21] = experiment: Antifungal activity against Candida dubliniensis 10033 after 24 hrs; details: Candida dubliniensis, 10033, 24 h; method in brief: as §1
Candida dubliniensis [22] = experiment: Antifungal activity against Candida dubliniensis FMR 10034 infected in OF1 mouse assessed as fungal count in kidney at 1 mg/kg/day, iv […]; method in brief: as §3
Candida dubliniensis [23] = experiment: Antifungal activity against Candida dubliniensis 10034 after 24 hrs; details: Candida dubliniensis, 10034, 24 h; method in brief: as §1
Candida dubliniensis [24] = experiment: Antifungal activity against Candida dubliniensis 9456 after 24 hrs; details: Candida dubliniensis, 9456, 24 h; method in brief: as §1
Candida dubliniensis [25] = experiment: Antifungal activity against Candida dubliniensis FMR 10032 infected in immunosuppressed OF1 mouse assessed as fungal count in spleen at 1 mg/kg/day, iv […]; method in brief: as §4
Candida dubliniensis [26] = experiment: Antifungal activity against Candida dubliniensis FMR 10032 infected in OF1 mouse assessed as fungal count in kidney at 1 mg/kg/day, iv […]; method in brief: as §3
Candida dubliniensis [27] = experiment: Antifungal activity against Candida dubliniensis 10034 by hemocytometry; method in brief: as §2
Candida dubliniensis [28] = experiment: Antifungal activity against Candida dubliniensis FMR 10032 infected in OF1 mouse assessed as fungal count in kidney at 10 mg/kg/day, iv […]; method in brief: as §3
Candida dubliniensis [29] = experiment: Antifungal activity against Candida dubliniensis FMR 10032 infected in OF1 mouse assessed as fungal count in spleen at 1 mg/kg/day, iv […]; method in brief: as §3
Candida dubliniensis [30] = experiment: Antifungal activity against Candida dubliniensis 10033 assessed as compound concentration at which paradoxical growth of observed after 48 hrs; method in brief: as §5
Candida dubliniensis [31] = experiment: Antifungal activity against Candida dubliniensis 10035 after 48 hrs; details: Candida dubliniensis, 10035, 48 h; method in brief: as §1
Candida dubliniensis [32] = experiment: Antifungal activity against Candida dubliniensis 9453 by hemocytometry; method in brief: as §2
Candida dubliniensis [33] = experiment: Antifungal activity against Candida dubliniensis FMR 10034 infected in OF1 mouse assessed as fungal count in spleen at 10 mg/kg/day, iv […]; method in brief: as §3
Candida dubliniensis [34] = experiment: Antifungal activity against Candida dubliniensis FMR 10034 infected in immunosuppressed OF1 mouse assessed as fungal count in spleen at 1 mg/kg/day, iv […]; method in brief: as §4
Candida dubliniensis [35] = experiment: Antifungal activity against Candida dubliniensis 10032 after 24 hrs; details: Candida dubliniensis, 10032, 24 h; method in brief: as §1
Candida dubliniensis [36] = experiment: Antifungal activity against Candida dubliniensis FMR 10032 infected in OF1 mouse assessed as fungal count in spleen at 10 mg/kg/day, iv […]; method in brief: as §3

## CCCCCOc1ccc(-c2ccc(-c3ccc(C(=O)N[C@H]4C[C@@H](O)[C@@H](O)NC(=O)[C@@H]5[C@@H](O)[C@@H](C)CN5C(=O)[C@H]([C@@H](C)O)NC(=O)[C@H]([C@H](O)[C@@H](O)c5ccc(O)cc5)NC(=O)[C@@H]5C[C@@H](O)CN5C(=O)[C@H]([C@@H](C)O)NC4=O)cc3)cc2)cc1 [ANIDULAFUNGIN] ({pTerphenylCO(4''-OnC5H11)}-[Orn(4R-OH,5R-OH)]T[Hyp][hTyr(3S-OH,4S-OH)]T[Pro(3S-OH,4S-Me)]; lactam 1-C)
Candida dubliniensis [1]
  MIC50: < 0.03 µg/mL
Candida dubliniensis [2]
  MIC50: < 0.03 µg/mL
Candida dubliniensis [3]
  MFC: 2 µg/mL (≈ 1.75 µM)
Candida dubliniensis [4]
  MIC50: < 0.03 µg/mL
Candida dubliniensis [5]
  MFC: > 16 µg/mL
Candida dubliniensis [6]
  log10cfu: 4.54
Candida dubliniensis [7]
  log10cfu: 5.75
Candida dubliniensis [8]
  MFC: 2 µg/mL (≈ 1.75 µM)
Candida dubliniensis [9]
  MIC50: 0.06 µg/mL (≈ 0.0526 µM)
Candida dubliniensis [10]
  log10cfu: 5.94
Candida dubliniensis [11]
  MIC50: < 0.03 µg/mL
Candida dubliniensis [12]
  MIC50: < 0.03 µg/mL
Candida dubliniensis [13]
  MIC50: < 0.03 µg/mL
Candida dubliniensis [14]
  MFC: > 16 µg/mL
Candida dubliniensis [15]
  log10cfu: 4.63
Candida dubliniensis [16]
  Activity: 8 µg/mL
Candida dubliniensis [17]
  MIC50: < 0.03 µg/mL
Candida dubliniensis [18]
  Activity: 4 µg/mL
Candida dubliniensis [19]
  Activity: 4 µg/mL
Candida dubliniensis [20]
  MIC50: < 0.03 µg/mL
Candida dubliniensis [21]
  MIC50: < 0.03 µg/mL
Candida dubliniensis [22]
  log10cfu: 6.33
Candida dubliniensis [23]
  MIC50: < 0.03 µg/mL
Candida dubliniensis [24]
  MIC50: < 0.03 µg/mL
Candida dubliniensis [25]
  log10cfu: 2.62
Candida dubliniensis [26]
  log10cfu: 5.65
Candida dubliniensis [27]
  MFC: > 16 µg/mL
Candida dubliniensis [28]
  log10cfu: 2.95
Candida dubliniensis [29]
  log10cfu: 4.21
Candida dubliniensis [30]
  Activity: 4 µg/mL
Candida dubliniensis [31]
  MIC50: < 0.03 µg/mL
Candida dubliniensis [32]
  MFC: > 16 µg/mL
Candida dubliniensis [33]
  log10cfu: 4.25
Candida dubliniensis [34]
  log10cfu: 2.96
Candida dubliniensis [35]
  MIC50: < 0.03 µg/mL
Candida dubliniensis [36]
  log10cfu: 2.64
